Assay results published in ChEMBL document CHEMBL1671623, “Identification and biochemical characterization of small-molecule inhibitors of west nile virus serine protease by a high-throughput screen” (Antimicrob Agents Chemother, 2008).
Values belong to the molecule of their own block, whether it stands above or below them. Active and inactive are the calls of the source. The rule behind the calls is not given here. Peptide text beside a SMILES is read from it. * marks the point of attachment. AMC = Cc1cc(=O)oc2cc(N*)ccc12; Boc = CC(C)(C)OC(=O)*

Legend:
West Nile virus [1] = test: Inhibition of West Nile virus EG101 NS2BH/NS3 serine protease after 15 mins using Z-Val-Lys-Arg-MNA substrate assessed as increase in apparent Km/apparent Vmax ratio of substrate by Sigma plot
How it was run: (§1)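 Steady-state kinetics with purified NS2BH/NS3 protease. Enzyme preincubated 15 min at room temperature with inhibitor at 0, 1.5, 2.5, 5 or 10 µM. Substrate then added at eight concentrations (10–400 µM) for 15 min. AMC or MNA fluorescence converted to rate via a standard curve. Kmapp/Vmaxapp and 1/Vmaxapp plotted against inhibitor concentration; Ki from kinetic fitting; repeated three times.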

[2] = target: Coagulation factor X (Homo sapiens) (UniProt P00742); test: Inhibition of protease activity of factor 10a using Boc-Ile-Glu-Gly-Arg-AMC substrate
Coagulation factor X (Homo sapiens), sequence (P00742 41-179 limits assumed): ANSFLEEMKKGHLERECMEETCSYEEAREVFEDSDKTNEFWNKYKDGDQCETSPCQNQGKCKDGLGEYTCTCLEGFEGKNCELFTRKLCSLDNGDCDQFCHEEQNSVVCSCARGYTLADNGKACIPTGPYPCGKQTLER
Coagulation factor X (Homo sapiens), sequence (P00742 235-488 limits assumed): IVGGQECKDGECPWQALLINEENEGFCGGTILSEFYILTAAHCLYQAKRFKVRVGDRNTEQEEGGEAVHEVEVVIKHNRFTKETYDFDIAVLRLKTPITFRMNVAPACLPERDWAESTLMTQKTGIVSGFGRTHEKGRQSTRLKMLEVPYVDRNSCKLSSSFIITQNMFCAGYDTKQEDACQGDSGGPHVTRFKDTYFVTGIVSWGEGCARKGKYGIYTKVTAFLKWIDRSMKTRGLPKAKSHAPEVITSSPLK
How it was run: (§2)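 Trypsin (67 nM) or factor Xa (25 nM) preincubated 15 min at room temperature with 50 µM inhibitor in 200 mM Tris-HCl pH 9.5, 6 mM NaCl, 30% glycerol. Substrate added at 100 µM for 15 min: Z-Gly-Pro-Arg-pNA for trypsin, read by absorbance at 405 nm; Boc-Ile-Glu-Gly-Arg-AMC for factor Xa, read by fluorescence. Aprotinin as positive control; triplicate.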

West Nile virus [3] = test: Inhibition of West Nile virus EG101 NS2BH/NS3 serine protease after 15 mins using Boc-Gly-Lys-Arg-AMC substrate assessed as increase in apparent Km/apparent Vmax ratio of substrate by Sigma plot; how it was run: as §1
[4] = Inhibition of protease activity of trypsin using Z-Gly-Pro-Arg-pNA substrate; how it was run: as §2
[5] = (§3) Cytotoxicity against African green monkey Vero cells after 24 hrs by Cell Titer-Glo assay; format: cell-based; conditions: chlorocebus sabaeus, Vero cells
How it was run: (§4)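 Vero cells seeded at 5,000 cells/well and grown 24 h at 37°C, 5% CO2. Compound added in triplicate in DMEM with 10% FBS and incubated a further 24 h. Viability read by CellTiter-Glo luminescence. Cytotoxicity expressed relative to no-compound wells; CC50 taken from the dose curve; two independent experiments.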

West Nile virus [6] = test: Antiviral activity against West Nile virus EG101 infected in Vero cells assessed as inhibition of viral replication measured 24 hrs post infection by luciferase reporter gene assay; format: functional, organism-based
How it was run: (§5)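 Vero cells pretreated 30 min with twofold serial dilutions of inhibitor in MEM with 10% FBS and 1% penicillin-streptomycin. Then infected with WNV reporter virus particles carrying a Renilla luciferase subgenomic replicon (approx. 1 x 10^4 RVPs, MOI 0.5 to 1.0). Lysates assayed for luciferase. EC50 from variable-slope sigmoidal nonlinear regression; triplicate.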

[7] = Inhibition of Dengue virus 2 New Guinea C NS2BH/NS3 serine protease after 15 mins by spectrofluorometer in presence of Boc-Gly-Arg-Arg-AMC; design: species or system dengue virus type 2
How it was run: (§6)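 His-tagged NS2BH/NS3 complex expressed in E. coli and purified by Talon affinity and Sephadex G-75. 67 nM protease preincubated 15 min at room temperature with 50 µM inhibitor in 200 mM Tris-HCl pH 9.5, 6 mM NaCl, 30% glycerol. Substrate added at 100 µM final (Boc-GKR-AMC for WNV, Boc-GRR-AMC for DENV2) for 15 min. AMC fluorescence read at ex 390/em 465 nm. Activity expressed as percent of no-inhibitor control; triplicate.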

West Nile virus [8] = test: Antiviral activity against West Nile virus EG101 infected in Vero cells assessed as inhibition of viral replication measured 72 hrs post infection by luciferase reporter gene assay; format: functional, organism-based; how it was run: as §5
West Nile virus [9] = test: Antiviral activity against West Nile virus EG101 infected in Vero cells assessed as inhibition of viral replication measured 48 hrs post infection by luciferase reporter gene assay; format: functional, organism-based; how it was run: as §5
[10] = Selectivity index, ratio of CC50 for African green monkey Vero cells to EC50 for West Nile virus EG101; format: toxicity, cell-based; conditions: read-out: Selectivity Index
[11] = Inhibition of West Nile virus EG101 NS2BH/NS3 serine protease after 15 mins using Boc-Gly-Lys-Arg-AMC substrate by spectrofluorometry; how it was run: as §6
Vero = test: as §3; format: cell-based; conditions: chlorocebus sabaeus, vero, 24 h; how it was run: as §4

Km (West Nile virus [1]): 737 µM
Compound: Cc1cc(=O)oc2cc(NC(=O)[C@H](CCCNC(=N)N)NC(=O)[C@H](CCCCN)NC(=O)CNC(=O)OC(C)(C)C)ccc12 (Boc-Gly-Lys-Arg-{AMC})

inhibition [2]: inactive | inhibition (West Nile virus [3]): Active | inhibition [4]: inactive | EC50 (West Nile virus [9]): 1.4 µM | inhibition (West Nile virus [1]): Active
Compound: Oc1ccccc1C(Nc1nccs1)c1ccc2cccnc2c1O (configuration not stated)
CC50 at 24 h [5]: 140 µM | inhibition (West Nile virus [6]): Active | Ki [7]: 30.2 µM | inhibition (West Nile virus [8]): Active | selectivity ratio [10]: 100 | Ki [11]: 3.4 µM

Compound: CCn1c(SCC(=O)c2ccccc2)nc2ccccc2c1=O
Ki [7]: 17 µM | Ki [11]: 37.3 µM

Compound: COc1cccc(C(NC(=O)c2ccccc2)c2ccc3cccnc3c2O)c1 (configuration not stated)
Activity (Vero): Toxic | Ki [7]: 28.6 µM | Ki [11]: 3.2 µM
